The text below walks through data of PubChem BioAssay.

Assay [1] in a line: inhibitors of TNFa-induced NFkB p65 translocation, primary screen, imaging, HUVEC, MLSMR starter and 10KST1 sets (AID 438;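 active = inhibition above 20% together with a positive visual image hit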;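 note: compound added about 3h40 before a 20 min TNFalpha stimulation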;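 for inhibition: signal is the nuclear over cytoplasmic p65 intensity ratio per well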). To be noted: HUVEC TNFa-induced p65 nuclear translocation; cell count: measured here: nuclei count (cytotoxicity indicator), at 2.08 µM; inhibition: at 2 µM, stronger effect = higher value, 0% TNFa-plus-vehicle, 100% no-TNFa wells.
A short description of assay [2]: inhibitors of mutant huntingtin aggregation, primary screen, imaging, exon1htt(103Q)mCFP cells, high-content imaging (AID 483;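 active = visual image review flags a hit and inhibition of aggregation exceeds 20%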;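 note: compound exposure lasted 3 days before fixation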;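 for nuclei count: percent of the per-plate median nuclei count of sample wells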). Conditions: exon1htt(103Q)mCFP cell line, aggregate imaging, at 2 µM; inhibition of aggregation: stronger effect = higher value; nuclei count: measured here: cell count, toxicity.
Assay [3] is described as follows: inhibitors of E-selectin induction by TNFa, primary screen, imaging, HUVEC, immunofluorescence, MLSMR starter and 10KST1 sets (AID 487;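 active = visually confirmed hit in the image check and inhibition above 20%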;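 for inhibition: signal is fraction of cell area covered by stained E-selectin grains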;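 for nuclei count: 100% = median nuclei count of all wells on the same plate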). Conditions: HUVEC TNFalpha-induced E-selectin immunofluorescence imaging, at 2 µM; inhibition: stronger effect = higher value; nuclei count: measured here: cell number, toxicity.
Assay [4] addresses Voltage-gated potassium channel subunit beta-2 (Rattus norvegicus) (UniProt P62483). Briefly: KvBeta enzyme negative modulators, primary screen, biochemical, NADPH fluorescence (AID 622;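 active = fluorescence slope higher than the sample average by over 3 SD, cut at about -0.22 in these data, passing the limit was not always enough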;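 note: slope of raw intensity against log time taken from 70 to 1610 s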). To be noted: recombinant KvBeta, 4-cyanobenzaldehyde reduction, at 10 µM, stronger effect = higher value.
The target is the same in assay [5]. The assay can be described thus: KvBeta positive modulators, primary screen, biochemical, NADPH fluorescence (AID 623).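 Note: fluorescence intensity change per second fitted from 20 to 320 s.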 Conditions: Recombinant KvBeta, NADPH fluorescence decrease slope, 10 min; at 10 µM; stronger effect = lower value.
The target of assay [6] is Muscarinic acetylcholine receptor M4 (Homo sapiens) (UniProt P08173). Briefly: compounds altering M4/GIRK thallium flux, either direction, primary screen, M4 allosteric agonist project, cell-based, HEK293 M4/GIRK, BTC-AM (AID 625;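 active = fluorescence slope after compound addition differing from the mean of all tested samples at 99.7% confidence, mostly higher but some lower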;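 note: thallium influx through GIRK channels coupled to M4 in HEK293 cells with BTC-AM dye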). Conditions: at 10 µM, actives lie on both sides. In outline: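 Material: HEK293 cells with M4 receptor and GIRK channels; Times: cells overnight at 37 °C, BTC-AM loading 1 h, reads 2 min total; Technique: kinetic BTC-AM fluorescence sampled at 1 Hz, 10 s pre-addition baseline; Read-out basis: slope over 15–24 s of trace normalized to starting intensity; Controls: carbachol positive, DMSO negative.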
Muscarinic acetylcholine receptor M4 (Homo sapiens), sequence (P08173 whole entry, looked up): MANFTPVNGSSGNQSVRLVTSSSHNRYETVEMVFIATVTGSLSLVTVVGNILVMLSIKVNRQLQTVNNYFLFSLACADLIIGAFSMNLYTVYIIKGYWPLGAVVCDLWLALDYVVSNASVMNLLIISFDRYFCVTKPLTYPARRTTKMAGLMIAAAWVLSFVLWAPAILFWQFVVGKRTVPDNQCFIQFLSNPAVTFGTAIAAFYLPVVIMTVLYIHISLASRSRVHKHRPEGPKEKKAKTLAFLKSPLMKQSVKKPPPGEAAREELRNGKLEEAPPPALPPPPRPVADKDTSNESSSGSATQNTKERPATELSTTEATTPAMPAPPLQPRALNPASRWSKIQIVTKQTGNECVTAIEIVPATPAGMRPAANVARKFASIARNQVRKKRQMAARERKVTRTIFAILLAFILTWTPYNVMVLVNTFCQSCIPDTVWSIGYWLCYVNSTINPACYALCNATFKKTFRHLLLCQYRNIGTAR

A short description of assay [7]: inhibitors of Sendai virus-induced IRF3 signaling, primary screen, TLR/RLR signaling modifier project, cell-based, Sendai virus stimulus, luciferase, 10K MLSCN set (AID 602276;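 active = inhibition at or above 50% at 10 µM; inactive = inhibition below 50%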;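 note: firefly luciferase from ISG56 promoter only with Renilla not read in this screen; 0% = Sendai virus plus DMSO and 100% = medium plus DMSO without virus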). To be noted: HEK293 RL24 IRF3 luciferase reporter, at 10 µM, stronger effect = higher value.
The nature of assay [8]: inhibitors of poly I:C-induced TLR3 signaling, primary screen, cell-based, poly I:C stimulus, luciferase, 10K MLSCN set (AID 602277;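 active = inhibition of the reporter signal at or above 50%; inactive = inhibition below 50%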). To be noted: HEK293-TLR3 RL24 IRF3 luciferase reporter, at 10 µM, stronger effect = higher value.

Each structure is given as a SMILES string. Activity calls are given as the source filed them.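 Rule for the calls, unless noted: active = NADPH fluorescence slope more negative than the mean of all samples by about 3 SD, 99.7% confidence; inactive = the rest.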

Voltage-gated potassium channel subunit beta-2 (Rattus norvegicus), sequence (P62483 whole entry, looked up): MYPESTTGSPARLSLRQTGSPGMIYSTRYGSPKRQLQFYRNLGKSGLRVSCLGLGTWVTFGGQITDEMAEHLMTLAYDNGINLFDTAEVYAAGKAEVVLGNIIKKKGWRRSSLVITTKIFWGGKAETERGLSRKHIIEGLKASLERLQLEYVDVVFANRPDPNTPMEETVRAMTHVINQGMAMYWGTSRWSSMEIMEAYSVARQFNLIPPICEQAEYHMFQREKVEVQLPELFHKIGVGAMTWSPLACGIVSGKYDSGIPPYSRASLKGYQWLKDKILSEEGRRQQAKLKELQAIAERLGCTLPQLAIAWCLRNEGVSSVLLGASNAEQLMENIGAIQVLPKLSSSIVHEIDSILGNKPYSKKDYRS

`O=C(COC(=O)c1ccco1)NCc1cccs1`: the cell count in assay [1] was found to be 516. Besides, the inhibition was -13% (inactive) in assay [1], 7.8% (inactive) in assay [3], 5.62% (inactive) in assay [7] and 5.96% (inactive) in assay [8]. The inhibition of aggregation in assay [2] is -4.6% (inactive). The results for the nuclei count in assay [2] and in assay [3] were 93.5% and 88.2%, respectively. For the same compound, the figures for the fluorescence slope in assay [4] and in assay [6] were -0.534 (inactive) and 0.0055 (inactive), respectively. For the same compound, the NADPH fluorescence slope in assay [5] is -5.7e-05 (inactive).
Consider `CCCOc1ccc(C2c3c(oc4ccccc4c3=O)C(=O)N2CCCN2CCOCC2)cc1` (centres undefined), for which, in assay [1], the cell count was found to be 559. Besides, the inhibition in assay [1] is 16.8% (inactive); in assay [3] it was -18.5% (inactive); in assay [7] it was 11.7% (inactive); in assay [8] it was 21.3% (inactive). Further, in assay [2], the inhibition of aggregation is 26.2% (inactive). Further, the nuclei count in assay [2] stood at 100%; in assay [3] it was 101%. For the same compound, the fluorescence slope in assay [4] was -0.413 (inactive); in assay [6] it was 0.00521 (inactive). Besides, the NADPH fluorescence slope in assay [5] is -1.1e-05 (inactive).
With `Cc1ccc(CCNC(=O)C2CCN(S(=O)(=O)c3cccc4nsnc34)CC2)cc1`, the cell count in assay [1] came out at 644. The inhibition in assay [1] was 5.2% (inactive); in assay [3] it was -129% (inactive); in assay [7], 0.47% (inactive); in assay [8] it was -16.3% (inactive). Moreover, the inhibition of aggregation in assay [2] is -9.1% (inactive). The figures for the nuclei count in assay [2] and in assay [3] were 96.4% and 158%, respectively. The fluorescence slope is -0.461 (inactive) in assay [4] and 0.00736 (inactive) in assay [6]. Besides, the NADPH fluorescence slope in assay [5] is 0.000103 (inactive).
Consider `O=C(CS(=O)(=O)Cc1ccccc1)Nc1nc2ccccc2s1`, for which, in assay [1], the cell count was 425. Besides, the inhibition in assay [1] was -4% (inactive); in assay [3], 13.1% (inactive); in assay [7] it was 10.2% (inactive); in assay [8] it was 23.6% (inactive). The inhibition of aggregation in assay [2] is 8.1% (inactive). Also, the figures for the nuclei count in assay [2] and in assay [3] were 82.8% and 97%, respectively. Moreover, the figures for the fluorescence slope in assay [4] and in assay [6] were -0.487 (inactive) and 0.00544 (inactive), respectively. Also, the NADPH fluorescence slope in assay [5] was -3.1e-05 (inactive).
With `CCOC(=O)CNC(=O)c1c(C)nn(-c2ccccc2)c1Cl`, in assay [1], the cell count turned out to be 389. Further, the inhibition in assay [1] is 1.9% (inactive); in assay [3], -152% (inactive); in assay [7], -45.3% (inactive); in assay [8], 99.2% (active). Also, the inhibition of aggregation in assay [2] is 0.1% (inactive). Besides, the values for the nuclei count in assay [2] and in assay [3] were 56.2% and 127%, respectively. For the same compound, the fluorescence slope was -0.571 (inactive) in assay [4] and 0.00495 (inactive) in assay [6]. For the same compound, the NADPH fluorescence slope in assay [5] is -5.1e-06 (inactive).
As to `Cn1cccc1C1NC(=O)c2c(sc3c2CCC(C(C)(C)C)C3)N1` (centres undefined), in assay [1], the cell count stood at 495. Moreover, the inhibition is 1.7% (inactive) in assay [1], -107% (inactive) in assay [3], -3.95% (inactive) in assay [7] and -48.7% (inactive) in assay [8]. Moreover, the inhibition of aggregation in assay [2] was -10.6% (inactive). Further, the results for the nuclei count in assay [2] and in assay [3] were 93% and 127%, respectively. Besides, the fluorescence slope in assay [4] was -0.19 (inactive); in assay [6] it was 0.00584 (inactive). Also, the NADPH fluorescence slope in assay [5] was -1.5e-05 (inactive).
As to `CC(C(=O)NC1CCCCCC1)N(c1ccccc1)S(C)(=O)=O` (centres undefined), the cell count in assay [1] is 370. Moreover, the inhibition is 1.9% (inactive) in assay [1], -7.4% (inactive) in assay [3], 15.7% (inactive) in assay [7] and 3.26% (inactive) in assay [8]. The inhibition of aggregation in assay [2] is 4.5% (inactive). Besides, the nuclei count in assay [2] came out at 108%; in assay [3] it was 97%. Besides, the values for the fluorescence slope in assay [4] and in assay [6] were -0.548 (inactive) and 0.00352 (inactive), respectively. For the same compound, the NADPH fluorescence slope in assay [5] was -0.000126 (inactive).
With `O=C(COn1nnc2ccc(C(F)(F)F)cc21)Nc1nnc(-c2ccccc2)o1`, in assay [1], the cell count is 704. In addition, the inhibition in assay [1] is -3.6% (inactive); in assay [3], 108% (active); in assay [7], 2.7% (inactive); in assay [8] it was 10.1% (inactive). The inhibition of aggregation in assay [2] is -0.6% (inactive). Further, the values for the nuclei count in assay [2] and in assay [3] were 110% and 80.2%, respectively. The figures for the fluorescence slope in assay [4] and in assay [6] were -0.503 (inactive) and 0.005 (inactive), respectively. Besides, the NADPH fluorescence slope in assay [5] is -0.000163 (inactive).
Consider `Cn1nnnc1SCC(=O)Nc1ccccc1C(=O)NCc1ccccc1`, for which the cell count in assay [1] worked out at 368. The inhibition is 7.2% (inactive) in assay [1], -74.8% (inactive) in assay [3], -6.6% (inactive) in assay [7] and -17.1% (inactive) in assay [8]. The inhibition of aggregation in assay [2] is 0.2% (inactive). Besides, the values for the nuclei count in assay [2] and in assay [3] were 98.6% and 124%, respectively. Further, the fluorescence slope in assay [4] was -0.275 (inactive); in assay [6], 0.00734 (inactive). The NADPH fluorescence slope in assay [5] was -2.2e-05 (inactive).
Turning to `Cc1ccc(N2CC(C(=O)Nc3ccc4c(c3)OCO4)CC2=O)cc1` (centres undefined), in assay [1], the cell count came to 556. Further, the inhibition is -19.5% (inactive) in assay [1], -43.5% (inactive) in assay [3], 14.2% (inactive) in assay [7] and 21.6% (inactive) in assay [8]. In addition, in assay [2], the inhibition of aggregation is 18.6% (inactive). For the same compound, the nuclei count was found to be 110% in assay [2] and 120% in assay [3]. In addition, the fluorescence slope in assay [4] is -0.567 (inactive); in assay [6], 0.00603 (inactive). Besides, in assay [5], the NADPH fluorescence slope was -4.3e-05 (inactive).
On to `COc1ccccc1C1/C(=C(\O)c2c(C)nc3c(C)cccn23)C(=O)C(=O)N1CCCN(C)C` (centres undefined), for which, in assay [1], the cell count was determined as 530. The inhibition in assay [1] is -2.6% (inactive); in assay [3] it was 35.1% (inactive); in assay [7], 10.7% (inactive); in assay [8], 20.7% (inactive). Moreover, the inhibition of aggregation in assay [2] was -6.8% (inactive). The nuclei count in assay [2] amounted to 110%; in assay [3], 121%. The results for the fluorescence slope in assay [4] and in assay [6] were -0.298 (inactive) and 0.00521 (inactive), respectively. Also, in assay [5], the NADPH fluorescence slope is -5.5e-05 (inactive).
Turning to `CCN(CC)c1ccc(NC(=O)c2[nH]c(C)c(C(C)=O)c2C)c(C)c1`, the cell count in assay [1] worked out at 911. The inhibition in assay [1] was 7.1% (inactive); in assay [3] it was -105% (inactive); in assay [7] it was 2.56% (inactive); in assay [8] it was -8.53% (inactive). Further, the inhibition of aggregation in assay [2] was 8.4% (inactive). In addition, the nuclei count was 109% in assay [2] and 136% in assay [3]. Besides, the values for the fluorescence slope in assay [4] and in assay [6] were -0.555 (inactive) and 0.00732 (inactive), respectively. Moreover, in assay [5], the NADPH fluorescence slope was -3.3e-05 (inactive).
With `CCCN1C(=O)SC(CC(=O)Nc2ccc(Br)cc2)C1=O` (centres undefined), the cell count in assay [1] stood at 246. The inhibition is -7.8% (inactive) in assay [1], -47.8% (inactive) in assay [3], -2.25% (inactive) in assay [7] and 7.35% (inactive) in assay [8]. Besides, in assay [2], the inhibition of aggregation was -2.4% (inactive). Also, the nuclei count stood at 96.5% in assay [2] and 104% in assay [3]. For the same compound, the values for the fluorescence slope in assay [4] and in assay [6] were -0.444 (inactive) and 0.00512 (inactive), respectively. Further, in assay [5], the NADPH fluorescence slope is 2.7e-05 (inactive).
Consider `CCC(NS(=O)(=O)c1ccc(C)cc1)C(=O)N1CCC2(O)CCCCC2C1` (centres undefined), for which, in assay [1], the cell count was determined as 379. Besides, the inhibition in assay [1] was -3.1% (inactive); in assay [3] it was -121% (inactive); in assay [7], 0.0772% (inactive); in assay [8], 14.3% (inactive). For the same compound, the inhibition of aggregation in assay [2] is -10.7% (inactive). In addition, the nuclei count in assay [2] turned out to be 106%; in assay [3], 215%. In addition, the fluorescence slope in assay [4] is -0.429 (inactive); in assay [6], 0.00572 (inactive). Further, in assay [5], the NADPH fluorescence slope is 0.000113 (inactive).
